Assay results: PubChem BioAssay AID1800 (The Scripps Research Institute Molecular Screening Center, 2009)
The whole screen tested about 290,000 compounds, of which about 1,600 (0.55%) were called active. Shown is part of a subset that was picked to be rich in actives. A number with no mark means an inactive call.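 The calls were made as follows: active = inhibition above the mean of all tested compounds plus 3 SD, set per campaign (cut at about 35% in these data); inactive = the rest.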

test system: Hepatitis C virus NS3 helicase; assay: inhibitors of HCV NS3 helicase, primary screen, biochemical, Cy5 molecular beacon fluorescence (AID 1800); details: NS3 helicase DNA unwinding, at 10.9 µM, stronger effect = higher value
How it was run: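 System: NS3 helicase fragment of HCV / Schedule: 1 h at 25 °C / Control set: DMSO alone as 0% and 110 µM thioflavine S as 100% / Reagent: Cy5/quencher beacon DNA duplex and ATP to start / Technique: Cy5 fluorescence / Replication: singlicate / Evaluation: % inhibition of end-to-start signal ratio versus controls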

| SMILES | inhibition |
| --- | --- |
| CC1=NN(C(N)=S)C(=O)C1N=Nc1cc(Cl)ccc1Cl (stereo not drawn) | 34.2% |
| Cc1ccc(-c2ccc(/C=N/NC(=O)CN3CCOCC3)o2)cc1[N+](=O)[O-] | 6.31% |
| COCCN1CCn2c(nc3cc(NS(C)(=O)=O)ccc32)C1 | -2.65% |
| Cc1cc(C(=O)N/N=C/c2ccccc2[N+](=O)[O-])c(C)o1 | 5.42% |
| O=C(CN1C(=O)S/C(=C\c2ccccc2Cl)C1=O)NC1C=CS(=O)(=O)C1 (stereo not drawn) | -23.6% |
| Cc1ccc(S(=O)(=O)NCCCn2ccnc2)cc1C(=O)NC(C)C | -0.51% |
| NS(=O)(=O)c1ccc(-c2ccc(/C=C3\SC(=O)NC3=O)o2)cc1 | 60.5% (active) |
| COc1cc2ccccc2cc1C(=O)Nc1ccc(N2CCOCC2)cc1 | -2.47% |
| CC(C)C(=O)Nc1oc(-c2ccccc2)cc1C#N | 2.07% |
| CC(C)c1ccc(C2C(C(=O)c3ccco3)=C(O)C(=O)N2CC2CCCO2)cc1 (stereo not drawn) | 55.9% (active) |
| COc1ccc(S(=O)(=O)N2CCSCC2)cc1 | 9.62% |
| CCSc1nsc(NC(=O)Nc2ccccc2OC)n1 | -3.36% |
| COc1cc2c(cc1OC)C(c1ccccc1Br)NC(=O)C2 (stereo not drawn) | 1.43% |
| Cc1ccc(-c2nn(-c3ccccc3)cc2/C=C2\SC(=S)N(CCCCCC(=O)O)C2=O)o1 | 45.9% (active) |
| CC(=O)N1c2ccc(S(=O)(=O)N3CCCC(C(=O)Nc4ccc(C)cc4C)C3)cc2CC1C (stereo not drawn) | -18.4% |
| CS/C(=C\C(=O)c1ccco1)Nc1ccccc1Cl | 64.5% (active) |
| O=C(Oc1ccc(C(=S)N2CCOCC2)cc1)c1ccc(F)cc1 | -0.77% |
| O=C(c1ccco1)N1CCN(C(=S)Nc2cc(F)cc(F)c2)CC1 | -5.92% |
| Nc1c(C(=O)c2cccs2)sc2nsc(SCCN3CCCCC3)c12 | -21.1% |
| O=C1CC(N2CCN(c3ccc(F)cc3)CC2)C(=O)N1c1ccccc1 (stereo not drawn) | -13.4% |
| Cc1ccc(NC(=O)[C@H](Cc2ccccc2)NC(=O)C2CCNCC2)cc1 | -12.4% |
| O=C(CN1CCN(c2ccc(O)cc2)CC1)Nc1cc(S(=O)(=O)N2CCOCC2)ccc1Cl | 13.6% |
| CC(=O)C1=C(O)C(=O)N(c2cccnc2)C1c1ccc([N+](=O)[O-])cc1 (stereo not drawn) | -3.05% |
| CCC(C(=O)OC)n1cnc2c(oc3ccccc32)c1=O (stereo not drawn) | -6.44% |
| CCc1ccc(NC(=O)CS(=O)CC(=O)N2CCN(c3ccccc3F)CC2)cc1 (stereo not drawn) | 8.61% |
| Oc1ccc(C2Nc3cccc4cccc(c34)N2)cc1 | 9.35% |
| O=C(COc1ccc2c(c1)CCC2)N1CCN(c2ccc(F)cc2)CC1 | -11.2% |
| Cc1ccc(/C=C/C(=O)Nc2ccc([N+](=O)[O-])c(NC(=O)/C=C/c3ccc(C)o3)c2)o1 | 46.7% (active) |
